Measured values from ChEMBL document CHEMBL1833887, “Synthesis and evaluation of 7-substituted 4-aminoquinoline analogues for antimalarial activity” (J Med Chem, 2011).
Values after ≈ are worked out from the molar mass of the structure shown.

What was measured:
[1] = Solubility of the compound at pH 7.4 after 18 hrs by UV spectroscopic analysis; type: physicochemical; settings: buffer
Summary of the method: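 Kinetic solubility. A 10 mM stock is diluted 1:100 into PBS pH 7.4 and incubated 18 h at room temperature, then filtered; the filtrate is mixed 1:1 with 1-propanol. UV spectrum (250–500 nm) compared by AUC with a 1-propanol/PBS reference. Single experiment in triplicate.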

[2] = Permeability of the compound at pH 7.4 after 30 mins by PAMPA; type: ADME; settings: read-out: permeability
Summary of the method: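 PAMPA at pH 7.4. A 10 mM DMSO stock is diluted into system solution buffer; its UV spectrum serves as reference. Membrane painted with GIT lipid, acceptor chamber holds acceptor solution buffer. Sandwich stirred for 30 min, aqueous boundary layer set to 40. Donor and acceptor UV spectra read at 250–500 nm. Permeability coefficient from the AUCs of reference, donor and acceptor. Single experiment in triplicate.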

[3] = Dissociation constant, pKa of the compound; type: physicochemical
[4] = system: Plasmodium falciparum; experiment: Antimalarial activity against chloroquine-sensitive Plasmodium falciparum 3D7 infected in human erythrocytes assessed as reduction in parasitemia after 72 hrs by spectrophotometry; type: functional, organism-based; settings: 3D7, 72 h
[5] = system: Plasmodium falciparum; experiment: Antimalarial activity against chloroquine-resistant Plasmodium falciparum K1 infected in human erythrocytes assessed as reduction in parasitemia after 72 hrs by spectrophotometry; type: functional, organism-based; settings: K1, 72 h
[6] = system: Plasmodium falciparum; experiment: Ratio of EC50 for chloroquine-resistant Plasmodium falciparum K1 infected in human erythrocytes to EC50 for chloroquine-sensitive Plasmodium falciparum 3D7 infected in human erythrocytes; type: functional
[7] = system: HepG2; experiment: Cytotoxicity against human HepG2 cells assessed as intracellular ATP level after 72 hrs by Celltiter-Glo luminescent assay; type: cell-based; settings: HepG2, 72 h
[8] = Ratio of EC50 for human HepG2 cells to EC50 for Plasmodium falciparum 3D7 infected in human erythrocytes
[9] = Ratio of EC50 for human HepG2 cells to EC50 for Plasmodium falciparum K1 infected in human erythrocytes

COc1ccc(F)cc1CNCCCNc1ccnc2cc(C3CCCCC3)ccc12
solubility at 18 h [1]: 4.2 µM (≈ 1.77 µg/mL) | Papp at 0.5 h [2]: 23 ×10⁻⁶ cm/s | pKa [3]: 9.47 | EC50 [4]: 90 nM | EC50 [5]: 1600 nM | Ratio EC50 [6]: 17.7 | EC50 [7]: 2290 nM | Ratio EC50 [8]: 25.4 | Ratio EC50 [9]: 1.4

CCC(CC)c1ccc2c(NCCCNCc3ccco3)ccnc2c1
solubility at 18 h [1]: 4.2 µM (≈ 1.48 µg/mL) | Papp at 0.5 h [2]: 23 ×10⁻⁶ cm/s | pKa [3]: 9.47 | EC50 [4]: 86 nM | EC50 [5]: 4300 nM | Ratio EC50 [6]: 50.1 | EC50 [7]: 6760 nM | Ratio EC50 [8]: 78.7 | Ratio EC50 [9]: 1.6

Fc1ccc(Cc2ccc3c(NCCCNCc4ccco4)ccnc3c2)c(Cl)c1
solubility at 18 h [1]: 4.2 µM (≈ 1.78 µg/mL) | Papp at 0.5 h [2]: 23 ×10⁻⁶ cm/s | pKa [3]: 9.47 | EC50 [4]: 20 nM | EC50 [5]: 1220 nM | Ratio EC50 [6]: 62.1 | EC50 [7]: 5730 nM | Ratio EC50 [8]: 290.8 | Ratio EC50 [9]: 4.7

c1ccc(Cc2ccc3c(NCCCNCc4ccc5c(c4)OCO5)ccnc3c2)cc1
solubility at 18 h [1]: 4.2 µM (≈ 1.79 µg/mL) | Papp at 0.5 h [2]: 23 ×10⁻⁶ cm/s | pKa [3]: 9.47 | EC50 [4]: 720 nM | EC50 [5]: 1240 nM | Ratio EC50 [6]: 1.7 | EC50 [7]: 6280 nM | Ratio EC50 [8]: 8.7 | Ratio EC50 [9]: 5.1

Cc1cc(C)cc(Cc2ccc3c(NCCCNCc4ccc5c(c4)OCO5)ccnc3c2)c1
solubility at 18 h [1]: 4.2 µM (≈ 1.91 µg/mL) | Papp at 0.5 h [2]: 23 ×10⁻⁶ cm/s | pKa [3]: 9.47 | EC50 [4]: 41 nM | EC50 [5]: 1040 nM | Ratio EC50 [6]: 25.6 | EC50 [7]: 2250 nM | Ratio EC50 [8]: 55.5 | Ratio EC50 [9]: 2.2

COc1ccc(Oc2ccc3c(NCCCNCc4ccc5c(c4)OCO5)ccnc3c2)cc1
solubility at 18 h [1]: 14.5 µM (≈ 6.63 µg/mL) | Papp at 0.5 h [2]: 317 ×10⁻⁶ cm/s | pKa [3]: 9.28 | EC50 [4]: 46 nM | EC50 [5]: 1420 nM | Ratio EC50 [6]: 30.9 | EC50 [7]: 7900 nM | Ratio EC50 [8]: 172 | Ratio EC50 [9]: 6

Fc1ccc(Cc2ccc3c(NCCCNCc4ccc5c(c4)OCO5)ccnc3c2)cc1
solubility at 18 h [1]: 4.2 µM (≈ 1.86 µg/mL) | Papp at 0.5 h [2]: 23 ×10⁻⁶ cm/s | pKa [3]: 9.47 | EC50 [4]: 127 nM | EC50 [5]: 256 nM | Ratio EC50 [6]: 2 | EC50 [7]: 5550 nM | Ratio EC50 [8]: 43.7 | Ratio EC50 [9]: 21.7

COc1ccc(F)cc1CNCCCNc1ccnc2cc(CCC(C)C)ccc12
solubility at 18 h [1]: 4.2 µM (≈ 1.72 µg/mL) | Papp at 0.5 h [2]: 23 ×10⁻⁶ cm/s | pKa [3]: 9.47 | EC50 [4]: 116 nM | EC50 [5]: 360 nM | Ratio EC50 [6]: 3.1 | EC50 [7]: 890 nM | Ratio EC50 [8]: 7.7 | Ratio EC50 [9]: 2.5

FC(F)(F)c1cc(-c2ccc3c(NCCCNCc4ccc5c(c4)OCO5)ccnc3c2)cc(C(F)(F)F)c1
solubility at 18 h [1]: 32 µM (≈ 17.5 µg/mL) | Papp at 0.5 h [2]: 237 ×10⁻⁶ cm/s | pKa [3]: 9.47 | EC50 [4]: 284 nM | EC50 [5]: 604 nM | Ratio EC50 [6]: 2.1 | EC50 [7]: 1160 nM | Ratio EC50 [8]: 4.1 | Ratio EC50 [9]: 1.9

COc1ccc(F)cc1CNCCCNc1ccnc2cc(Cc3cccc(C(F)(F)F)c3)ccc12
solubility at 18 h [1]: 4.2 µM (≈ 2.09 µg/mL) | Papp at 0.5 h [2]: 23 ×10⁻⁶ cm/s | pKa [3]: 9.47 | EC50 [4]: 40 nM | EC50 [5]: 323 nM | Ratio EC50 [6]: 8.1 | EC50 [7]: 440 nM | Ratio EC50 [8]: 11 | Ratio EC50 [9]: 1.3

COc1ccccc1Oc1ccc2c(NCCCNCc3cccc(OC)c3O)ccnc2c1
solubility at 18 h [1]: 14.5 µM (≈ 6.66 µg/mL) | Papp at 0.5 h [2]: 317 ×10⁻⁶ cm/s | pKa [3]: 9.28 | EC50 [4]: 9 nM | EC50 [5]: 5700 nM | Ratio EC50 [6]: 626.4 | EC50 [7]: 11200 nM | Ratio EC50 [8]: 1227 | Ratio EC50 [9]: 2

c1ccc(-c2ccc3c(NCCCNCc4ccco4)ccnc3c2)cc1
solubility at 18 h [1]: 32 µM (≈ 11.4 µg/mL) | Papp at 0.5 h [2]: 237 ×10⁻⁶ cm/s | pKa [3]: 9.47 | EC50 [4]: 20 nM | EC50 [5]: 128 nM | Ratio EC50 [6]: 6.3 | EC50 [7]: 5920 nM | Ratio EC50 [8]: 291.6 | Ratio EC50 [9]: 46.4

c1coc(CNCCCNc2ccnc3cc(CC4CCCCC4)ccc23)c1
solubility at 18 h [1]: 4.2 µM (≈ 1.59 µg/mL) | Papp at 0.5 h [2]: 23 ×10⁻⁶ cm/s | pKa [3]: 9.47 | EC50 [4]: 55 nM | EC50 [5]: 621 nM | Ratio EC50 [6]: 11.2 | EC50 [7]: 1700 nM | Ratio EC50 [8]: 30.7 | Ratio EC50 [9]: 2.7

Clc1ccc(Oc2ccc3c(NCCCNCc4ccco4)ccnc3c2)cc1
solubility at 18 h [1]: 14.5 µM (≈ 5.91 µg/mL) | Papp at 0.5 h [2]: 317 ×10⁻⁶ cm/s | pKa [3]: 9.28 | EC50 [4]: 40 nM | EC50 [5]: 793 nM | Ratio EC50 [6]: 19.8 | EC50 [7]: 7800 nM | Ratio EC50 [8]: 194 | Ratio EC50 [9]: 10

COc1ccc(F)cc1CNCCCNc1ccnc2cc(Cc3cc(C)cc(C)c3)ccc12
solubility at 18 h [1]: 4.2 µM (≈ 1.92 µg/mL) | Papp at 0.5 h [2]: 23 ×10⁻⁶ cm/s | pKa [3]: 9.47 | EC50 [4]: 34 nM | EC50 [5]: 794 nM | Ratio EC50 [6]: 23.1 | EC50 [7]: 940 nM | Ratio EC50 [8]: 27.4 | Ratio EC50 [9]: 1.2

c1ccc(CCc2ccc3c(NCCCNCc4ccc5c(c4)OCO5)ccnc3c2)cc1
solubility at 18 h [1]: 4.2 µM (≈ 1.85 µg/mL) | Papp at 0.5 h [2]: 23 ×10⁻⁶ cm/s | pKa [3]: 9.47 | EC50 [4]: 13 nM | EC50 [5]: 1530 nM | Ratio EC50 [6]: 117.1 | EC50 [7]: 4980 nM | Ratio EC50 [8]: 380.3 | Ratio EC50 [9]: 3.2

COc1cccc(Oc2ccc3c(NCCCNCc4cc(F)ccc4OC)ccnc3c2)c1
solubility at 18 h [1]: 14.5 µM (≈ 6.69 µg/mL) | Papp at 0.5 h [2]: 317 ×10⁻⁶ cm/s | pKa [3]: 9.28 | EC50 [4]: 2360 nM | EC50 [5]: 296 nM | Ratio EC50 [6]: 0.1 | EC50 [7]: 7100 nM | Ratio EC50 [8]: 3 | Ratio EC50 [9]: 24

CC(C)Cc1ccc2c(NCCCNCc3ccco3)ccnc2c1
solubility at 18 h [1]: 4.2 µM (≈ 1.42 µg/mL) | Papp at 0.5 h [2]: 23 ×10⁻⁶ cm/s | pKa [3]: 9.47 | EC50 [4]: 581 nM | EC50 [5]: 4500 nM | Ratio EC50 [6]: 7.7 | EC50 [7]: 16000 nM | Ratio EC50 [8]: 27.5 | Ratio EC50 [9]: 3.6

COc1ccc(F)cc1CNCCCNc1ccnc2cc(Cc3ccccc3)ccc12
solubility at 18 h [1]: 4.2 µM (≈ 1.8 µg/mL) | Papp at 0.5 h [2]: 23 ×10⁻⁶ cm/s | pKa [3]: 9.47 | EC50 [4]: 11 nM | EC50 [5]: 1420 nM | Ratio EC50 [6]: 129.5 | EC50 [7]: 7990 nM | Ratio EC50 [8]: 726.7 | Ratio EC50 [9]: 5.6

Fc1ccc(Oc2ccc3c(NCCCNCc4ccc5c(c4)OCO5)ccnc3c2)cc1
solubility at 18 h [1]: 14.5 µM (≈ 6.46 µg/mL) | Papp at 0.5 h [2]: 317 ×10⁻⁶ cm/s | pKa [3]: 9.28 | EC50 [4]: 15 nM | EC50 [5]: 667 nM | Ratio EC50 [6]: 44.5 | EC50 [7]: 16000 nM | Ratio EC50 [8]: 1067 | Ratio EC50 [9]: 24

COc1ccc(F)cc1CNCCCNc1ccnc2cc(Oc3ccc(Cl)cc3)ccc12
solubility at 18 h [1]: 14.5 µM (≈ 6.76 µg/mL) | Papp at 0.5 h [2]: 317 ×10⁻⁶ cm/s | pKa [3]: 9.28 | EC50 [4]: 31 nM | EC50 [5]: 109 nM | Ratio EC50 [6]: 3.5 | EC50 [7]: 4500 nM | Ratio EC50 [8]: 143 | Ratio EC50 [9]: 41

CCC(CC)c1ccc2c(NCCCNCc3cccc(OC)c3O)ccnc2c1
solubility at 18 h [1]: 4.2 µM (≈ 1.71 µg/mL) | Papp at 0.5 h [2]: 23 ×10⁻⁶ cm/s | pKa [3]: 9.47 | EC50 [4]: 4 nM | EC50 [5]: 273 nM | Ratio EC50 [6]: 68.3 | EC50 [7]: 410 nM | Ratio EC50 [8]: 103.3 | Ratio EC50 [9]: 1.5

COc1cccc(CNCCCNc2ccnc3cc(Oc4ccc(F)cc4)ccc23)c1O
solubility at 18 h [1]: 14.5 µM (≈ 6.49 µg/mL) | Papp at 0.5 h [2]: 317 ×10⁻⁶ cm/s | pKa [3]: 9.28 | EC50 [4]: 11 nM | EC50 [5]: 3130 nM | Ratio EC50 [6]: 282.2 | EC50 [7]: 11000 nM | Ratio EC50 [8]: 990 | Ratio EC50 [9]: 4
